This note sets out measurements from ChEMBL document CHEMBL3352630, “Sequestered fulvinol-related polyacetylenes in Peltodoris atromaculata” (J Nat Prod, 2014).

What is called IC50 is the concentration needed to halve the response being measured. Low readings indicate higher potency, high ones lower potency.

A short description of test [1]: Growth inhibition of human U373 cells after 72 hrs by MTT assay. The class given is functional, cell-based, U-373MG ATCC. As to conditions: U373 MG. The method, boiled down: (§1)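 Human cancer cells (carcinoma: A549, MCF-7, PC-3; glioma: Hs683, U373; melanoma: SK-MEL-28) were cultured with the test compound for 72 h. Growth was read by MTT colorimetric assay, and the IC50 for in vitro growth inhibition is given in μM. Etoposide was run alongside as the reference agent.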
(Formazan colour is commonly taken as a measure of viable cells.)

The nature of test [2]: Growth inhibition of human PC3 cells after 72 hrs by MTT assay. In kind it is functional, cell-based. The note with it: PC-3, 72 h. In a few lines:
as §1

Test [3] can be described thus: Growth inhibition of human Hs683 cells after 72 hrs by MTT assay. The note with it: Hs 683, 72 h. In kind it is functional, cell-based. The method, boiled down:
as §1

Test [4] concerns MCF7. Description: Growth inhibition of human MCF7 cells after 72 hrs by MTT assay. In kind it is functional, cell-based. As to conditions: MCF7, 72 h. In a few lines: as §1
For test [5], the system named is A549. Description: Growth inhibition of human A549 cells after 72 hrs by MTT assay. The class given is functional, cell-based. The note with it: A549, 72 h. In a few lines: as §1
In test [6] the test system is SK-MEL-28. Kind of test: Growth inhibition of human SK-MEL-28 cells after 72 hrs by MTT assay. The class given is functional, cell-based. As to conditions: SK-MEL-28, 72 h. The method, boiled down: as §1

On to `COc1cc([C@@H]2c3cc4c(cc3[C@@H](O[C@@H]3O[C@@H]5CO[C@@H](C)O[C@H]5[C@H](O)[C@H]3O)[C@H]3COC(=O)[C@H]23)OCO4)cc(OC)c1O` [ETOPOSIDE], for which the 50% inhibitory concentration (IC50) stood at 7 µM in test [1]; 2 µM in test [2]; 1 µM in test [3]; 17 µM in test [4]; 0.1 µM in test [5]; 1 µM in test [6].
As to `C#C[C@@H](O)/C=C/CCCCCCCCC/C=C\CCCC/C=C\CCCC/C=C\CCCCCCCCCCCCC/C=C/[C@H](O)C#C`, the 50% inhibitory concentration (IC50) was 19 µM in test [1]; 18 µM in test [2]; 36 µM in test [3]; 23 µM in test [4]; 28 µM in test [5]; 11 µM in test [6].
Regarding `C#CC(=O)/C=C/CCCCCCCCC/C=C\CCCC/C=C\CCCC/C=C\CCCCCCCCCCCCC/C=C/C(=O)C#C`, the IC50 in test [1] is more than 100 µM; in test [2] it was 86 µM; in test [3], more than 100 µM; in test [4], 82 µM; in test [5], 37 µM; in test [6], more than 100 µM.
On to `C#C[C@@H](O)/C=C/CCCCCCCCCCCCC/C=C\CCCC/C=C\CCCC/C=C\C/C=C\CCCCCC(O)/C=C/[C@H](O)C#C` (some centres undefined), for which the IC50 in test [1] is 15 µM; in test [2], 32 µM; in test [3] it was 23 µM; in test [4], 15 µM; in test [5], 31 µM; in test [6] it was 3 µM.
